Test results published in ChEMBL document CHEMBL1126275, “Conformationally restrained, chiral (phenylisopropyl)amino-substituted pyrazolo[3,4-d]pyrimidines and purines with selectivity for adenosine A1 and A2 receptors” (J Med Chem, 1992).

How the values were obtained:
[1] = target: T1, Adenosine receptor A1 (Rattus norvegicus, UniProt P25099); assay: Inhibition of [3H]CHA binding to Adenosine A1 receptor in whole rat brain membranes; type: cell membranes
T1 sequence (P25099 whole entry): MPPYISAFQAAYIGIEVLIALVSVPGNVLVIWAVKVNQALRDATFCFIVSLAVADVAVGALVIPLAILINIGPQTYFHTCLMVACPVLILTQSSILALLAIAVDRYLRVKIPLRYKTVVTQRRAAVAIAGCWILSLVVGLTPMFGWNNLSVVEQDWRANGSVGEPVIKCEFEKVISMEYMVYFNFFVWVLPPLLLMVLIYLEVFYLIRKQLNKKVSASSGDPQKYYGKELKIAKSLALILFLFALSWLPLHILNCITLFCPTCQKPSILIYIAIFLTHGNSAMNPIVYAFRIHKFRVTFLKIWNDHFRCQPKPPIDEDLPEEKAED
Procedure, shortened: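 Whole rat brain membranes; [³H]CHA binding measured at 25 °C. Compounds from millimolar DMSO stocks diluted in water. Ki given as geometric mean ± standard error of a single determination run in triplicate.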

[2] = target: Adenosine receptors; A1 & A2 (Rattus norvegicus) (UniProt P29276+P25099+P30543); assay: Selectivity ratio against Adenosine A1 and A2 Receptors, ratio of Ki; type: protein assay
Procedure, shortened: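 Ratio of A2 Ki ([³H]NECA, rat striatum, 25 °C) to A1 Ki ([³H]CHA, whole rat brain membranes, 25 °C). Each Ki is a geometric mean from a single triplicate determination.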

[3] = target: Adenosine A2 receptor (Rattus norvegicus, UniProt P29276+P30543); assay: Inhibition of [3H]NECA binding to Adenosine A2 receptor in rat brain striatum; type: tissue-based
Procedure, shortened: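 [³H]NECA binding in rat brain striatum at 25 °C. Compounds from millimolar DMSO stocks diluted in water. Ki given as geometric mean ± standard error of a single determination in triplicate.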

[4] = target: T1, Adenosine receptor A1; assay: Inhibition of [3H]CHA binding to Adenosine A1 receptor in rat cerebral cortical membranes; type: cell membranes, Membrane
Procedure, shortened: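 Rat cerebral cortical membranes; displacement of [³H]CHA binding. Test compounds held as millimolar DMSO stocks, warmed to room temperature and diluted in water. Values from a single competition experiment, each concentration in triplicate.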

| Ki [1] | Selectivity ratio [2] | Ki [3] | IC50 [4] | Structure (SMILES) |
| --- | --- | --- | --- | --- |
| 1 µM | 0.31 | 0.31 µM | – | CCCOc1nc(N[C@H](C)[C@@H](O)c2ccccc2)c2cnn(-c3ccccc3)c2n1 |
| 1.6 µM | – | 4.2 µM | – | CCCOc1nc(N[C@H](CO)Cc2ccccc2)c2cnn(-c3ccccc3)c2n1 (stereo in doubt; 10a) [listing 1 of 2 here] |
| 0.62 µM | > 100 | > 100 µM | – | CCCOC1=Nc2c(cnn2-c2ccccc2)C2=N[C@H](Cc3ccccc3)CN12 |
| 0.35 µM | – | 0.37 µM | – | CCCOc1nc(N[C@H](CO)Cc2ccccc2)c2cnn(-c3ccccc3)c2n1 (stereo in doubt; 10b) [listing 1 of 2 here] |
| – | 2.6 | – | – | CCCOc1nc(N[C@H](CO)Cc2ccccc2)c2cnn(-c3ccccc3)c2n1 (stereo in doubt; 10a) [listing 2 of 2 here] |
| – | – | – | 4.8 µM | COc1nc2c(cnn2-c2ccccc2)c(=O)n1C |
| 33 µM | 1.4 | 45 µM | – | CCCOC1=Nc2c(cnn2-c2ccccc2)C2=N[C@@H](C)[C@H](c3ccccc3)N12 |
| – | 1 | – | – | CCCOc1nc(N[C@H](CO)Cc2ccccc2)c2cnn(-c3ccccc3)c2n1 (stereo in doubt; 10b) [listing 2 of 2 here] |
| 6.3 µM | 0.22 | 1.4 µM | – | CCCOc1nc(N[C@@H](C)[C@H](O)c2ccccc2)c2cnn(-c3ccccc3)c2n1 |
| 0.44 µM | 68 | 30 µM | – | CCCOc1nc(N[C@@H](CO)Cc2ccccc2)c2ncn(-c3ccccc3)c2n1 |
| – | – | – | 35 µM | CCCn1c(=O)n(C)c(=O)c2cnn(-c3ccccc3)c21 |
| – | 0.18 | 1.6 µM | – | CCCOC1=Nc2c(ncn2-c2ccccc2)C2=N[C@@H](Cc3ccccc3)CN12 |
| 7.4 µM | 1.5 | 11 µM | – | CCCOC1=Nc2c(cnn2-c2ccccc2)C2=N[C@H](C)[C@@H](c3ccccc3)N12 |
| – | – | – | 33 µM | Cn1c(=O)c2cnn(-c3ccccc3)c2n(C)c1=O |
| 0.096 µM | 58 | 5.6 µM | – | CCCOc1nc(N[C@H](CO)Cc2ccccc2)c2ncn(-c3ccccc3)c2n1 |
| 9.4 µM | 0.35 | 3.3 µM | – | CCCOC1=Nc2c(cnn2-c2ccccc2)C2=N[C@@H](Cc3ccccc3)CN12 |
| 3.2 µM | 22 | 72 µM | – | CCCOC1=Nc2c(ncn2-c2ccccc2)C2=N[C@H](Cc3ccccc3)CN12 |
